# EBV gp42 block – Epstein-Barr virus gp42 inhibitors, primary screen, biochemical, uHTS, fluorescence polarization | Glycoprotein 42 (Epstein-Barr virus (strain AG876)), Q1HVG2 | Fluorescence polarization binding assay, mP read-out | AID 1085, 2008 | 220,000 tested, 0.42% active | inhibition, % (tested at 21.74 µM); in the data active means inhibition above about 50%
# GLD-1 TGE inh – GLD-1/TGE RNA complex disruptors, primary screen, biochemical, fluorescence polarization; Female germline-specific tumor suppressor gld-1 (Caenorhabditis elegans), Q17339; purified GLD-1 + fluorescein TGE RNA; inhibition, % at 5.96 µM; 320,000 tested, 0.44% active; AID 2280, 2010;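 active means percent inhibition above a per-plate cutoff, the plate mean of test compounds plus 3 SD, cut at about 30% in these data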;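 further: 0% = DMSO wells with GLD-1 and probe and 100% = wells lacking GLD-1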
# IMP-1 inh-1 – IMP-1 metallo-beta-lactamase inhibitors, primary screen, biochemical, epi-absorbance readout, Pseudomonas aeruginosa enzyme; metallo-beta-lactamase IMP-1 (Pseudomonas aeruginosa); purified IMP-1, nitrocefin hydrolysis, epi-absorbance fluorescence; inhibition, % at 5.6 µM; 290,000 tested, 0.45% active; AID 1556, 2009;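 active means inhibition above the mean plus 3 SD of all compounds in the same screening run, cut at about 4.5% in these data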;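 further: 0% = IMP-1 with DMSO and 100% = DMSO wells lacking enzyme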
#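 assay system = purified recombinant IMP-1 metallo-beta-lactamase enzyme | schedule = 15 min preincubation plus 25 min reaction at 25 °C | signal = Epi-absorbance fluorescence, 480 nm excitation, 530 nm emission | read-out basis = percent inhibition from optical density relative to buffer-blank wells | controls = IMP-1 with DMSO as 0%, enzyme-free DMSO as 100%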
# VIM-2 inhibitor – VIM-2 metallo-beta-lactamase inhibitors, primary screen, biochemical, epi-absorbance readout, Pseudomonas aeruginosa enzyme; purified VIM-2, nitrocefin hydrolysis, epi-absorbance fluorescence; inhibition, % at 5.6 µM; 290,000 tested, 0.89% active; AID 1527, 2009;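 active means inhibition above the mean of all tested compounds plus 3 SD, cutoff set per screening run, cut at about 7.5% in these data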;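 further: red hydrolysis product quenches plate fluorescence so inhibitors raise well fluorescence; 0% = enzyme with DMSO and 100% = DMSO without enzyme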
# MEX-5 binding – MEX-5 zinc finger RNA-binding disruptors – biochemical, C. elegans, fluorescence polarization, MLPCN library, primary screen; Zinc finger protein mex-5 (Caenorhabditis elegans), Q9XUB2; MEX-5/FITC-TCR2 RNA binding; hits give low values; activity score (negative = inhibition of binding), % at 10 µM; 300,000 tested, 0.38% active;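 active means inhibition past about -25% in most replicates, and total fluorescence under double the plate's negative control median, limit read from the data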;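 further: 0% = DMSO and -100% = 5 µM competing unlabeled TCR2 RNA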
# Bcl-xL primary – inhibitors of human Bcl-xL, primary screen, biochemical, fluorescence polarization, HTS. Bcl-2-like protein 1 (Homo sapiens), Q07817. GST-Bcl-xL / FITC-Bim BH3 peptide fluorescence polarization. inhibition, % at 10.9 µM. 320,000 tested, 0.7% active;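 active means inhibition above the mean of all tested compounds plus 3 SD, cutoff set per campaign, cut at about 30% in these data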;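 further: 0% = DMSO wells and 100% = unlabeled Bim-BH3 peptide competitor; inhibitors lower millipolarization by displacing the labeled peptide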
# Target sequence (Q07817 whole entry, looked up): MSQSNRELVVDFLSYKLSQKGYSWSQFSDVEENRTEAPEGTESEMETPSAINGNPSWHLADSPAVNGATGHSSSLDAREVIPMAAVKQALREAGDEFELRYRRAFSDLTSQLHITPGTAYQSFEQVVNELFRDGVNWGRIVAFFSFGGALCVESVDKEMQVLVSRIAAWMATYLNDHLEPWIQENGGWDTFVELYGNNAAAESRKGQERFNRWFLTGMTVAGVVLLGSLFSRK
# IMP-1 inh-2 – IMP-1 metallo-beta-lactamase inhibitors, confirmation, selectivity assay for selective VIM-2 inhibitor project, biochemical, epi-absorbance readout, triplicate. shares compounds with VIM-2 inhibitor. purified IMP-1, nitrocefin hydrolysis, epi-absorbance fluorescence. inhibition, % at 5.6 µM. 1,300 tested, under 10 active. AID 1856, 2009; call rule not given here;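 further: 0% = enzyme with vehicle and 100% = vehicle without enzyme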
# VIM-2 FRET ctr – VIM-2 inhibitors in FRET format, confirmation, artefact control for selective VIM-2 inhibitor project, biochemical, epi-absorbance artifact exclusion. shares compounds with VIM-2 inhibitor. purified VIM-2, CCF2 FRET substrate hydrolysis. inhibition, % at 5.6 µM. 1,300 tested, 23% active. AID 1857, 2009;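 active means inhibition above the mean of all tested compounds plus 3 SD, cut at about 19% in these data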;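 further: 0% = VIM-2 plus DMSO and 100% = no enzyme wells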
# TEM-1 counter – TEM-1 serine beta-lactamase inhibitors, counter-screen for VIM-2 inhibitor project, biochemical, epi-absorbance, HTS. shares compounds with VIM-2 inhibitor. Purified TEM-1, nitrocefin hydrolysis, epi-absorbance fluorescence. inhibition, % at 5.6 µM. 1,300 tested, 3% active. AID 1866, 2009;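 active means inhibition above that campaign's mean inhibition plus 3 SD, cut at about 0.46% in these data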;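 further: 0% = TEM-1 with DMSO and 100% = TEM-1 with 100 µM potassium clavulanate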
# Target sequence (P62593 whole entry, looked up): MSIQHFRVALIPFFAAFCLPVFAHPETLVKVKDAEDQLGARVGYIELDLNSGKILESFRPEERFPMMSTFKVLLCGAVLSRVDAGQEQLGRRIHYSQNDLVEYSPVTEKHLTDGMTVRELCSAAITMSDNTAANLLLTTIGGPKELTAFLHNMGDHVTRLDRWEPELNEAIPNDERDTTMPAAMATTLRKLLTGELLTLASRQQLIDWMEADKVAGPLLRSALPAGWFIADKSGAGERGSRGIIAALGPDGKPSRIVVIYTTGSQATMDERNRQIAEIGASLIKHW
# VIM-2 inh conf – VIM-2 metallo-beta-lactamase inhibitors, confirmation, biochemical, epi-absorbance, hits shared with IMP-1 screen | shares compounds with VIM-2 inhibitor | purified VIM-2, nitrocefin hydrolysis | inhibition, % at 5.6 µM | 1,300 tested, 96% active | AID 2187, 2009;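 active means inhibition of the VIM-2 beta-lactamase enzyme above about 11% from the earlier first-round screen, limit read from the data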;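 further: 0% = VIM-2 with DMSO and 100% = buffer wells without enzyme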
# Active calls of the source: *; . = not tested or not shown. Shown are actives, neighbours in structure and some others; about 2.2% of the full set was active somewhere.
SMILES,EBV gp42 block,GLD-1 TGE inh,IMP-1 inh-1,VIM-2 inhibitor,MEX-5 binding,Bcl-xL primary,IMP-1 inh-2,VIM-2 FRET ctr,TEM-1 counter,VIM-2 inh conf
COc1cnc(-c2ccccn2)nc1Oc1cccc(C(F)(F)F)c1,.,-1,-5,45*,-2,-2,-5,-29,-5,60*
COC(=O)c1ccc(-c2ccc(C(=O)N3CCCN(C)CC3)cc2)cc1,-11,.,-4,13*,-1,.,-4,30*,-6,21*
COC(=O)CCC(=O)OC1(C)C(=O)C2=CN(CCN3CCOCC3)C(c3ccc(OC)cc3)=CC2=C(Br)C1=O (stereo not drawn),1,16,.,.,-6,24,.,.,.,.
CCCCN(C(=O)Cc1ccc(S(=O)(=O)N2CCOCC2)s1)c1c(N)n(CCCC)c(=O)[nH]c1=O,.,4,.,.,0,-2,.,.,.,.
O=C1c2ccccc2C(=O)c2c1cccc2N1CCCC1,28,6,1,4,-3,16,.,.,.,.
O=C(COc1ccc2c3c(c(=O)oc2c1)CCCC3)NCc1ccncc1,.,2,-1,35*,-2,2,-1,2,3.2*,47*
Cn1c(=O)c2c(nc(N3CCCCC3)n2CCNC2=NCCC2)n(C)c1=O,-8,-4,0,20*,2,4,-3,2,-6,36*
CN(C)c1ccc(/C=N/NC2=NS(=O)(=O)c3ccccc32)cc1,.,-7,-4,-5,-41*,-7,.,.,.,.
COCCCNC(=O)c1cc2c(=O)n3cccc(C)c3nc2s1,.,0,-4,18*,1,2,-2,-5,-2,23*
COC(=O)c1c(NC(=O)c2ccco2)sc2c1CC(C)(C)NC2(C)C,.,3,1,13*,5,-6,-5,3,-8,17*
CSc1nc(SCC(=O)O)c2c3c(sc2n1)COC(C)(C)C3,-4,6,-4,17*,-1,3,-3,43*,-6,25*
COc1ccc(C2C(C(=O)c3cccs3)=C(O)C(=O)N2c2nnc(C)s2)cc1OC (stereo not drawn),91*,70*,1,27*,-60*,84*,3,-12,5.5*,8.8*
COc1ccc(/C=C/C(=O)c2ccccc2O)cc1,2,-7,-3,-5,3,3,.,.,.,.
O=S1(=O)N=C(N(CCO)/N=C/c2ccc(Cl)cc2)c2ccccc21,.,3,-1,1,-1,13,.,.,.,.
Cc1cc(Cl)n2c(nc3ccccc32)c1C#N,-16,.,-3,20*,-2,.,-3,-8,-7,34*
Cc1ccc2c(c1)c1nc3ccccc3nc1n2C,.,19,1,14*,-9,58*,-1,1,-4,16*
CCCn1c(=N)c(S(=O)(=O)c2ccc(F)cc2)cc2c(=O)n3cccc(C)c3nc21,.,-6,-1,13*,-2,6,-1,-4,2.9*,27*
Cc1ccc(C=C2C(=O)c3ccccc3C2=O)s1,-12,-12,1,5,-2,12,.,.,.,.
Cc1nc2ccc(NC(=O)N3CCSCC3)cc2s1,-9,5,-3,0,0,-3,.,.,.,.
O=C(CN1CCN(c2ccccn2)CC1)Nc1ccc(OC(F)(F)F)cc1,.,3,6.1*,-5,1,4,.,.,.,.
CN(CCC#N)C(=O)c1cc2c(Cl)nc3ccccc3c2s1,.,-5,-2,20*,1,1,-4,7,-6,25*
Cc1cccn2c(=O)c3cc(C(=O)NC4CCCCCC4)sc3nc12,.,2,-3,4,0,8,.,.,.,.
CC(Oc1ccc2c3c(c(=O)oc2c1)CCCC3)C(=O)NCc1ccncc1 (stereo not drawn),.,7,1,25*,-2,-1,-2,-1,-4,38*
O=C(Nc1ccccc1Cl)Oc1ccc(Cl)cc1Cl,-16,5,-2,1,2,2,.,.,.,.
Cn1ccnc1SCC(=O)Nc1ccc2nc(SCC(=O)NC3CC3)sc2c1,-19,-2,-2,13*,0,6,-3,36*,-6,25*
SMILES,EBV gp42 block,GLD-1 TGE inh,IMP-1 inh-1,VIM-2 inhibitor,MEX-5 binding,Bcl-xL primary,IMP-1 inh-2,VIM-2 FRET ctr,TEM-1 counter,VIM-2 inh conf
COc1ccc(S(=O)(=O)N2CCC(C(=O)NCc3ccncc3)CC2)cc1OC,.,8,0,-2,1,0,.,.,.,.
C=Cn1cc[n+](CC(=O)c2ccc(Br)cc2)c1,.,11,1,0,2,5,.,.,.,.
CCOC(=O)C1Nc2ccc(C)cc2C2C=CCC12 (stereo not drawn),.,8,.,.,-2,23,.,.,.,.
COc1cc(/C=C2\CCCc3c2nc2ccccc2c3C(=O)O)cc([N+](=O)[O-])c1O,.,1,-3,0,-8,17,.,.,.,.
COCCn1nnnc1C(c1ccccc1)N1CCN(C(=O)c2ccco2)CC1 (stereo not drawn),.,1,-4,-3,-3,4,.,.,.,.
COc1ccc(Nc2cc(C)nc3nc(C)nn23)cc1Cl,14,0,-2,19*,1,0,-3,-3,-4,29*
Cc1ccc2nc3c(cc(C(=O)NCCc4ccccc4)c(=N)n3CCN3CCOCC3)c(=O)n2c1,.,-2,-4,0,-1,8,.,.,.,.
Cc1cc(C)n2cc(CSc3nnc(-c4ccccc4)o3)nc2n1,-6,2,1,16*,-1,6,-3,30*,-3,21*
CC(Oc1ccc2c3c(c(=O)oc2c1)CCCC3)C(=O)NCC(O)c1ccccc1 (stereo not drawn),.,2,-1,5,0,-2,.,.,.,.

# High-throughput results: PubChem BioAssay, several laboratories
